The results in this text go back to ChEMBL document CHEMBL4152216, “Syntheses and anti-pancreatic cancer activities of rakicidin A analogues” (Eur J Med Chem, 2018).

The target of data set [1] is T1, Aldehyde dehydrogenase, mitochondrial (Homo sapiens) (UniProt P05091).
T1 sequence (whole entry): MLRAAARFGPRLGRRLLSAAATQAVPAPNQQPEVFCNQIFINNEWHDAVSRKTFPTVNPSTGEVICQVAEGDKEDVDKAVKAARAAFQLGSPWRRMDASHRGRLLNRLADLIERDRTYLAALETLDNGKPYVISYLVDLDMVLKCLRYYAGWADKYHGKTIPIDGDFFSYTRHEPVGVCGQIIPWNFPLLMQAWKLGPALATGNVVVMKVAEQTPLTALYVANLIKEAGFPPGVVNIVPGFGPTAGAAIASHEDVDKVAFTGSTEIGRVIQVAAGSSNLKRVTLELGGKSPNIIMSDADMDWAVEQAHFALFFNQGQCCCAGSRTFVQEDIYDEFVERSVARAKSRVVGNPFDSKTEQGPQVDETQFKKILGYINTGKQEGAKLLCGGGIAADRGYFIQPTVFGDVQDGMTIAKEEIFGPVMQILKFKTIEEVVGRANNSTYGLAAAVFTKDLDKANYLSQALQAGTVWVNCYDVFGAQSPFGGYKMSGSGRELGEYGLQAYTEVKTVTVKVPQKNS
The data set is described as follows: Inhibition of ALDH in human PANC1 cells assessed as aldefluor positive cells at 0.2 uM after 72 hrs by aldefluor assay (reference value: 12.5%). Further details: scale not given: the % may be the effect or the level left. The class given is cell-based. The essentials: (§1)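 PANC-1 cells were seeded at 5×10^4 cells/well and exposed after 6 h to compound (0.2 µM; ADR 0.5 µM) for 72 h. Living cells were suspended in assay buffer and incubated with Aldefluor substrate for 60 min at 37 °C. A parallel sample received substrate plus the ALDH inhibitor DEAB as negative control. Readout was percentage of ALDH+ cells, mean ± SEM, n = 3.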

Data set [2] relates to PaTu 8988t. The data set is described as follows: Cytotoxicity against human PA-TU-8988T cells after 72 hrs under normoxic condition by MTT assay. The class given is functional, cell-based. An outline of the steps: (§2)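 PANC-1, PATU8988T and ASPC-1 cells were grown in DMEM with 10% FBS at 37 °C and 5% CO2, then seeded at 4000 cells/well. Compounds were added at various concentrations after 6 h. Normoxic plates stayed at 37 °C, 5% CO2. Hypoxic plates went into a chamber purged 10 min with 5% CO2/1% O2/94% N2, sealed, at 37 °C. After 72 h, MTT was added for 4 h, formazan dissolved in DMSO and read at 570 nm. IC50 is the mean ± SD of three independent experiments.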
(In general: Formazan colour is commonly taken as a measure of viable cells.)

Data set [3] has as its system PaTu 8988t. The data set is described as follows: Selectivity index, ratio of IC50 against human PA-TU-8988T cells under normoxic condition to IC50 for human PA-TU-8988T cells under hypoxic condition. The class given is functional. The essentials: (§3)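 Hypoxic selectivity index is IC50 (normoxia)/IC50 (hypoxia). Both IC50s come from the 72 h MTT assay in the same cell line, run under normoxia (37 °C, 5% CO2) or a sealed 1% O2/5% CO2/94% N2 chamber, each the mean of three independent experiments.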

Data set [4] relates to PANC-1. The experiment in a line: Inhibition of cancer stem cell population of human PANC1 cells assessed as CD24+/CD44+/ESA+ cell population level at 0.15 uM after 48 hrs by flow cytometric analysis (reference value: 1.7%). The class given is functional. Further details: scale not given: the % may be the effect or the level left. (In general: A flow cytometer gives signals particle by particle.)

Data set [5] deals with PANC-1. The experiment in a line: Cytotoxicity against human PANC1 cells after 72 hrs under hypoxic condition by MTT assay. In kind it is functional, cell-based. The settings on record: PANC-1, 72 h. The essentials:
as §2

Data set [6] has as its system ASPC1. The data set is described as follows: Selectivity index, ratio of IC50 against human Aspc-1 cells under normoxic condition to IC50 for human Aspc-1 cells under hypoxic condition. The class given is functional. An outline of the steps: as §3
For data set [7], the system named is PANC-1. The experiment in a line: Antitumor activity against human PANC1 cells xenografted in BALB/c nude mouse assessed as reduction in tumor initiating cell frequency at 0.1 to 0.25 uM measured after 7 days. In kind it is functional. An outline of the steps:
(§4)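 PANC-1 cells were treated in vitro with compound (ADR at 0.5 µM) for 48 h, collected, and injected subcutaneously at limiting cell doses into 5-week-old female BALB/c nude mice. Tumor formation rate was scored after 7 days. Tumor-initiating frequency was derived by limiting-dilution analysis with Poisson statistics against vehicle.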
For orientation: Xenograft models place foreign cells or tissue in a host animal.

The test system of data set [8] is PANC-1. The experiment in a line: Selectivity index, ratio of IC50 against human PANC1 cells under normoxic condition to IC50 for human PANC1 cells under hypoxic condition. The class given is functional. An outline of the steps: as §3
Data set [9] has as its system ASPC1. The data set is described as follows: Cytotoxicity against human Aspc-1 cells after 72 hrs under hypoxic condition by MTT assay. The class given is functional, cell-based. The settings on record: ASPC1, 72 h. An outline of the steps:
as §2

Data set [10] concerns PANC-1. The experiment in a line: Inhibition of tumorsphere formation in human PANC1 cells assessed as reduction in number of tumor spheres at 0.25 uM after 7 days. The class given is functional. An outline of the steps: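 Tumorsphere formation: single-cell PANC-1 suspensions were plated in ultra-low-attachment wells at 2,000 cells/mL in Complete MammoCult medium, with compound at 0.25 µM. Tumorspheres were counted after 7 days. Three repeats, mean ± SEM.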

The subject of data set [11] is PaTu 8988t. The data set is described as follows: Cytotoxicity against human PA-TU-8988T cells after 72 hrs under hypoxic condition by MTT assay. The class given is functional, cell-based. An outline of the steps: as §2
The subject of data set [12] is ASPC1. The data set is described as follows: Cytotoxicity against human Aspc-1 cells after 72 hrs under normoxic condition by MTT assay. The settings on record: ASPC1, 72 h. In kind it is functional, cell-based. An outline of the steps: as §2
Data set [13] concerns the target T1, Aldehyde dehydrogenase, mitochondrial (Homo sapiens). The data set is described as follows: Inhibition of ALDH in human PANC1 cells assessed as aldefluor positive cells at 0.2 uM after 72 hrs in presence of DEAB by aldefluor assay (reference value: 0.455%). The class given is cell-based. The arrangement: scale not given: the % may be the effect or the level left. An outline of the steps: as §1

Data set [14] has as its system PANC-1. The experiment in a line: Cytotoxicity against human PANC1 cells after 72 hrs under normoxic condition by MTT assay. The settings on record: PANC-1, 72 h. In kind it is functional, cell-based. The essentials:
as §2

In data set [15] the test system is PANC-1. The data set is described as follows: Antitumor activity against human PANC1 cells xenografted in zebrafsh yolk assessed as tumor growth inhibition at 0.005 uM after 2 days by fluorescence microscopy. The class given is functional. An outline of the steps:
(§5)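 About 300 PANC-1 cells were microinjected into the yolk of 2 dpf wild-type AB zebrafish, which were held at 35 °C to 3 dpf. Fish were then randomized to 6-well plates, 30 per well, and dosed once with compound at 0.005–50 µM. Gemcitabine 66.7 µM served as positive control and 10% aqueous castor oil as blank. After 2 days at 35 °C, 15 fish per group were imaged by fluorescence microscopy. Inhibition (%) = (1 − S(sample)/S(blank)) × 100, mean ± SEM, n = 15.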

Data set [16] has as its system ASPC1. The data set is described as follows: Potency index, ratio of […] for rakicidin A to IC50 for test compound for cytotoxicity against human Aspc-1 cells after 72 hrs under hypoxic condition by MTT assay. In kind it is functional.
For data set [17], the system named is PANC-1. The experiment in a line: Antitumor activity against human PANC1 cells xenografted in zebrafsh yolk assessed as tumor growth inhibition at 5 uM after 2 days by fluorescence microscopy. The class given is functional. An outline of the steps:
as §5

In data set [18] the test system is PANC-1. The experiment in a line: Antitumor activity against human PANC1 cells xenografted in zebrafsh yolk assessed as tumor growth inhibition at 0.05 uM after 2 days by fluorescence microscopy. In kind it is functional. An outline of the steps: as §5
Data set [19] concerns PANC-1. The experiment in a line: Antitumor activity against human PANC1 cells xenografted in zebrafsh yolk assessed as tumor growth inhibition at 0.5 uM after 2 days by fluorescence microscopy. In kind it is functional. The essentials: as §5
The subject of data set [20] is PANC-1. The data set is described as follows: Antitumor activity against human PANC1 cells xenografted in zebrafsh yolk assessed as tumor growth inhibition at 50 uM after 2 days by fluorescence microscopy. In kind it is functional. The essentials:
as §5

Data set [21] has as its system Danio rerio. The data set is described as follows: Toxicity in zebrafish xenografted with human PANC1 cells at 50 uM after 2 days by fluorescence microscopy. The class given is organism-based. The conditions noted are these: 48 h.
Data set [22] relates to PANC-1. The data set is described as follows: Antitumor activity against human PANC1 cells xenografted in zebrafsh yolk assessed as tumor growth inhibition at 66.7 uM after 2 days by fluorescence microscopy. The class given is functional. An outline of the steps: as §5
Data set [23] concerns the target T1, Aldehyde dehydrogenase, mitochondrial (Homo sapiens). The experiment in a line: Inhibition of ALDH in human PANC1 cells assessed as aldefluor positive cells at 0.5 uM after 72 hrs by aldefluor assay (reference value: 12.5%). In kind it is cell-based. Further details: scale not given: the % may be the effect or the level left. The essentials:
as §1

Data set [24] has as its system PANC-1. The experiment in a line: Increase in tumor initiating cell frequency in human PANC1 cells xenografted in BALB/c nude mouse at 0.5 uM measured after 7 days. In kind it is cell-based. The settings on record: in vivo, 168 h. The essentials:
as §4

Data set [25] addresses T1, Aldehyde dehydrogenase, mitochondrial (Homo sapiens). The data set is described as follows: Inhibition of ALDH in human PANC1 cells assessed as aldefluor positive cells at 0.5 uM after 72 hrs in presence of DEAB by aldefluor assay (reference value: 0.455%). The class given is cell-based. The arrangement: scale not given: the % may be the effect or the level left. The essentials: as §1

SMILES strings stand for the structures.

A word on the IC50: it is the point on the concentration scale where inhibition reaches its midpoint. With `C=C1/C=C/C(=O)N(C)CC(=O)N[C@@H]([C@H](O)C(N)=O)C(=O)O[C@@H]([C@H](C)CCCCCCCCCCCC(C)C)[C@H](C)C(=O)N1`, the Activity in data set [1] was found to be 0.46%; in data set [4] it was 0.43%; in data set [13], 0.544%. Also, the IC50 in [2] was 240 nM; in [5] it was 42 nM; in [9], 82 nM; in data set [11], 33 nM; in data set [12], 680 nM; in data set [14], 220 nM. In addition, the “Ratio IC50” value was determined as 7.54 in [3], 8.4 in [6] and 5.24 in [8]. The “fold change (FC)” value in [7] stood at 4.7; in data set [10], 4.
For `C=C1/C=C/C(=O)N(C)CC(=O)N[C@@H](CC(=O)NC2CC2)C(=O)O[C@@H]([C@H](C)CCCCCCCCCCCCCC)[C@H](C)C(=O)N1`, the Activity is 5.84% in [1], 0.5% in data set [4], 0.746% in data set [13] and “Non-Toxic” in [21]. Moreover, the TGI in [15] was 15%; in [17], 22%; in [18], 10%; in data set [19], 5%; in data set [20] it was 45%. Besides, the IC50 in [2] worked out at 200 nM; in data set [5] it was 24 nM; in [9], 22 nM; in data set [11], 24 nM; in data set [12] it was 270 nM; in data set [14] it was 130 nM. For the same compound, the “Ratio IC50” value in [3] came to 8.3; in [6] it was 12.27; in data set [8], 5.25; in data set [16], 4. Further, the results for the “fold change (FC)” value in [7] and in [10] were 19 and 8.7, respectively.
In the case of `Nc1ccn([C@@H]2O[C@H](CO)[C@@H](O)C2(F)F)c(=O)n1` [GEMCITABINE], the Activity in data set [4] stood at 1.4%. In addition, the half-inhibitory concentration (IC50) in data set [5] came out at 1700 nM; in data set [14] it was 400 nM. The “Ratio IC50” value in [8] stood at 0.24. The TGI in data set [22] was 55%.
As for `COc1cccc2c1C(=O)c1c(O)c3c(c(O)c1C2=O)C[C@@](O)(C(=O)CO)C[C@@H]3O[C@H]1C[C@H](N)[C@H](O)[C@H](C)O1.Cl` [DOXORUBICIN HYDROCHLORIDE], the results for the Activity in data set [4], in data set [23] and in data set [25] were 8.9%, 18.8% and 0.964%, respectively. In addition, the IC50 in data set [5] was determined as 1700 nM; in data set [9] it was 2000 nM; in [12], 1600 nM; in data set [14], 480 nM. Moreover, the entries for the “Ratio IC50” value in [6] and in data set [8] were 0.78 and 0.29, respectively. For the same compound, the “fold change (FC)” value in [24] stood at 1.6.
For the compound `C=C1/C=C/C(=O)N(C)CC(=O)NCC(=O)O[C@@H]([C@H](C)CCCCCCCCCCCCCC)[C@H](C)C(=O)N1`, the TGI in [15] is listed as 14%; in data set [17] it was 26%; in data set [18], -2%; in [19], 6%; in data set [20], 47%. The IC50 turned out to be 2470 nM in data set [2]; 310 nM in data set [5]; 490 nM in data set [9]; 440 nM in [11]; 4170 nM in data set [12]; 2480 nM in data set [14]. Also, the “Ratio IC50” value is 5.67 in data set [3], 8.6 in [6] and 7.93 in data set [8]. The Activity result in data set [21] was “Non-Toxic”.
